Data set [1] is described as follows: Induction of osteoblast differentiation in Sprague-Dawley rat calvarial osteoblasts assessed as alkaline phosphatase activity after 48 hrs using PNPP as substrate by spectrophotometric method. The format is functional, cell-based. The note with it: Rattus norvegicus, Sprague-Dawley, Calvarial osteoblast, 48 h; read-out: EC50. In short, it runs like this: (§1)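 Calvarial osteoblasts at 2 × 10³ cells/well. Treated 48 h with varied concentrations in differentiation medium (5% charcoal-treated FBS, 10 mM β-glycerophosphate, 50 µg·mL⁻¹ ascorbic acid). Total ALP read with PNPP substrate at 405 nm. Cell-free wells check for compound interference with substrate or absorbance.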

The nature of data set [2]: Induction of osteoblast differentiation in Sprague-Dawley rat calvarial osteoblasts assessed as alkaline phosphatase activity at 100 nM after 48 hrs using PNPP as substrate by spectrophotometric method relative to control. Type of data set: functional. An outline of the steps:
as §1

Data set [3] relates to Rattus norvegicus. The data set is described as follows: Antiosteoporotic activity in Sprague-Dawley rat model of OVX-induced bone loss assessed as increase in femoral bone strength by measuring energy at 100 ug/kg, sc administered 5 days/week for 12 weeks by 3 point bending test (reference value: 46.27 +/- 4.36 mJ). The format is functional.
The subject of data set [4] is Rattus norvegicus. The data set is described as follows: Antiosteoporotic activity in Sprague-Dawley rat model of OVX-induced bone loss assessed as protection against microarchitectural deterioration by measuring trabecular separation at 100 ug/kg, sc administered 5 days/week for 12 weeks by microcomputed tomographic analysis (reference value: 1.31 +/- 0.06 millimeter). The format is functional. In short, it runs like this: (§2)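 Adult female Sprague-Dawley rats were ovariectomized and left 12 weeks to become osteopenic. They then received 12 weeks of once-daily oral gavage (1% gum acacia vehicle) or subcutaneous estradiol, five days a week. Femurs were collected at sacrifice and scanned by micro-CT for BMD and trabecular microarchitecture. Ten rats per group; mean ± SEM.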

Data set [5] deals with Rattus norvegicus. Briefly: Antiosteoporotic activity in Sprague-Dawley rat model of OVX-induced bone loss assessed as protection against microarchitectural deterioration by measuring ratio of bone volume/[…] at 100 ug/kg, sc administered 5 days/week for 12 weeks by microcomputed tomographic analysis (reference value: 4.68 +/- 0.58%). Type of data set: functional.

Data set [6] concerns Rattus norvegicus. The data set is described as follows: Antiosteoporotic activity in Sprague-Dawley rat model of OVX-induced bone loss assessed as decrease in serum CTX level at 100 ug/kg, sc administered 5 days/week for 12 weeks by ELISA. The format is functional, organism-based. An outline of the steps:
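Ovariectomy model as above: 12 weeks of osteopenia, then 12 weeks of daily gavage or subcutaneous estradiol. Serum was separated at autopsy, and CTX and PINP were measured by ELISA kits.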

The nature of data set [7]: Toxicity in Sprague-Dawley rat model of OVX-induced bone loss assessed as luminal epithelial height at 100 ug/kg, sc for 12 weeks (reference value: 27.29 +/- 0.96 umeter). The note with it: in vivo, 0.1 mg/kg, 2016 h. The format is organism-based.
Data set [8] addresses T1, I-kappa-B kinase (Rattus norvegicus) (UniProt Q9QY78+G3V926+Q6TMG5). The data set is described as follows: Inhibition of IKK in Sprague-Dawley rat calvarial osteoblasts assessed as reduction in TNFalpha-induced IkBalpha phosphorylation by measuring ratio of phosphorylated IkBalpha level to beta-actin level at 10 nM after 24 hrs by Western blot analysis (reference value: 2.32). The format is cell-based. The note with it: Calvarial osteoblast. In short, it runs like this:
(§3)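 Primary osteoblasts from pooled calvaria of 1-2 day SD rat pups (sequential dispase/collagenase digestion) were grown to 60-70% confluence. They were treated with 17β-estradiol 10 nM in the presence of TNFα 10 ng·ml⁻¹ for 24 h. Whole-cell lysates were immunoblotted, and bands were detected by ECL. Densitometry was normalised to β-actin.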
For orientation: Immunoblotting shows a protein as a band on a membrane.

The nature of data set [9]: Toxicity in Sprague-Dawley rat model of OVX-induced bone loss assessed as luminal area at 100 ug/kg, sc for 12 weeks (reference value: 0.01 +/- 0.0004 mm2). The note with it: in vivo, 0.1 mg/kg, 2016 h. The format is organism-based.
The subject of data set [10] is Rattus norvegicus. The data set is described as follows: Antiosteoporotic activity in Sprague-Dawley rat model of OVX-induced bone loss assessed as increase in femoral bone strength by measuring stiffness at 100 ug/kg, sc administered 5 days/week for 12 weeks by 3 point bending test (reference value: 122.07 +/- 12.18 N/mm). The format is functional.
The subject of data set [11] is Rattus norvegicus. The data set is described as follows: Antiosteoporotic activity in Sprague-Dawley rat model of OVX-induced bone loss assessed as protection against microarchitectural deterioration by measuring structural model index at 100 ug/kg, sc administered 5 days/week for 12 weeks by microcomputed tomographic analysis (reference value: 2.07 +/- 0.06). Type of data set: functional.

Data set [12] deals with T1, I-kappa-B kinase (Rattus norvegicus). The data set is described as follows: Inhibition of IKK in Sprague-Dawley rat calvarial osteoblasts assessed as reduction in TNFalpha-induced beta-catenin degradation by measuring ratio of beta-catenin level to beta-actin level at 10 nM after 24 hrs by Western blot analysis (reference value: 0.32). Type of data set: cell-based. The note with it: Calvarial osteoblast. An outline of the steps:
as §3

The test system of data set [13] is Rattus norvegicus. Briefly: Antiosteoporotic activity in Sprague-Dawley rat model of OVX-induced bone loss assessed as bone formation rate at 100 ug/kg, sc administered 5 days/week for 12 weeks by microcomputed tomographic analysis (reference value: 0.171 +/- 0.005 um3/um2/day). The format is functional. In short, it runs like this: (§4)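 Female Sprague-Dawley rats, 10-12 weeks old, ten per group, were ovariectomized and left 12 weeks for osteopenia. They were then dosed once daily by oral gavage for 12 weeks in 1% gum acacia vehicle. The estradiol arm received 100 µg·kg⁻¹ subcutaneously five days a week. Tetracycline and calcein were given intraperitoneally at 20 mg·kg⁻¹ each. Femur cross-sections (50 µm) were imaged by fluorescence microscopy for MAR and BFR.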

For data set [14], the system named is Rattus norvegicus. Briefly: Antiosteoporotic activity in Sprague-Dawley rat model of OVX-induced bone loss assessed as mineral apposition rate at 100 ug/kg, sc administered 5 days/week for 12 weeks by microcomputed tomographic analysis (reference value: 0.169 +/- 0.004 umeter/day). The format is functional. In short, it runs like this:
as §4

Data set [15] has as its target T1, I-kappa-B kinase (Rattus norvegicus). Briefly: Inhibition of IKK in TNFalpha-simulated Sprague-Dawley rat calvarial osteoblasts assessed as ratio of IkBalpha level to beta-actin level at 10 nM after 24 hrs by Western blot analysis (reference value: 0.78). Type of data set: cell-based. The note with it: Calvarial osteoblast. In short, it runs like this: as §3

Data set [16] shares this target. The data set is described as follows: Inhibition of IKK in Sprague-Dawley rat calvarial osteoblasts assessed as reduction in TNFalpha-induced NFkB nuclear translocation at 10 nM after 24 hrs by immunofluorescence assay. The format is cell-based. The note with it: Calvarial osteoblast. In short, it runs like this:
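Primary rat osteoblasts on chamber slides given TNFα (10 ng·ml⁻¹) for 24 h, with or without treatment. Then 4% PFA fixation, 0.1% Triton X-100, anti-NF-κB overnight, and Cy3 anti-rabbit secondary. Fluorescence imaged at excitation 552 nm, emission 570 nm.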

Data set [17] is described as follows: Toxicity in Sprague-Dawley rat model of OVX-induced bone loss assessed as uterine weight at 100 ug/kg, sc for 12 weeks (reference value: 0.12 +/- 0.02 g). The format is organism-based. The note with it: in vivo, 0.1 mg/kg, 2016 h.
Data set [18] is described as follows: Toxicity in Sprague-Dawley rat model of OVX-induced bone loss assessed as total uterine area at 100 ug/kg, sc for 12 weeks (reference value: 0.11 +/- 0.003 mm2). The format is organism-based. The note with it: in vivo, 0.1 mg/kg, 2016 h.
For data set [19], the target named is T1, I-kappa-B kinase (Rattus norvegicus). The data set is described as follows: Inhibition of IKK in Sprague-Dawley rat calvarial osteoblasts assessed as reduction in TNFalpha-induced NFkB signaling by measuring ratio of cytosolic p65 level to beta-actin level at 10 nM after 24 hrs by Western blot analysis (reference value: 0.99). Type of data set: cell-based. The note with it: Calvarial osteoblast.

The test system of data set [20] is Rattus norvegicus. Briefly: Antiosteoporotic activity in Sprague-Dawley rat model of OVX-induced bone loss assessed as protection against microarchitectural deterioration by measuring trabecular bone pattern factor at 100 ug/kg, sc administered 5 days/week for 12 weeks by microcomputed tomographic analysis (reference value: 10.81 +/- 0.68 /millimeter). The format is functional. An outline of the steps:
as §2

In data set [21] the target is T1, I-kappa-B kinase (Rattus norvegicus). The data set is described as follows: Inhibition of IKK in Sprague-Dawley rat calvarial osteoblasts assessed as reduction in TNFalpha-induced NFkB signaling by measuring ratio of nuclear p65 level to beta-actin level at 10 nM after 24 hrs by Western blot analysis (reference value: 2.97). Type of data set: cell-based. The note with it: Calvarial osteoblast.

For data set [22] the target is unchanged. Briefly: Inhibition of IKK in TNFalpha-simulated Sprague-Dawley rat calvarial osteoblasts assessed as ratio of Bax level to beta-actin level at 10 nM after 24 hrs by Western blot analysis (reference value: 1.25). Type of data set: cell-based. The note with it: Calvarial osteoblast. An outline of the steps: as §3
The target is the same in data set [23]. Briefly: Inhibition of IKK in TNFalpha-simulated Sprague-Dawley rat calvarial osteoblasts assessed as ratio of Bcl2 level to beta-actin level at 10 nM after 24 hrs by Western blot analysis (reference value: […]). Type of data set: cell-based. The note with it: Calvarial osteoblast.
The target is the same in data set [24]. Briefly: Inhibition of IKK in TNFalpha-simulated Sprague-Dawley rat calvarial osteoblasts assessed as ratio of Bcl-xL level to beta-actin level at 10 nM after 24 hrs by Western blot analysis (reference value: 0.69). Type of data set: cell-based. The note with it: Calvarial osteoblast. An outline of the steps:
as §3

In data set [25] the test system is Rattus norvegicus. The data set is described as follows: Antiosteoporotic activity in Sprague-Dawley rat model of OVX-induced bone loss assessed as protection against microarchitectural deterioration by measuring trabecular number at 100 ug/kg, sc administered 5 days/week for 12 weeks by microcomputed tomographic analysis (reference value: 0.56 +/- 0.06 /millimeter). Type of data set: functional. In short, it runs like this:
as §2

SMILES strings stand for the structures. Calls of active or inactive are those of the source. The rule behind the calls is not given here.

Regarding `CCOC(=O)c1cc2c([nH]c3ccccc32)c(C(c2nnnn2C(C)(C)C)N2CCN(CC)CC2)n1` (stereo not given), the EC50 (in general, the concentration at which the effect is half-maximal) in data set [1] amounted to 936 nM. Moreover, in data set [2], the Emax (usually the size of the effect at its maximum, as opposed to the concentration needed) at 0.1 µM worked out at 14%.

Take `C[C@]12CC[C@@H]3c4ccc(O)cc4CC[C@H]3[C@@H]1CC[C@@H]2O` [ESTRADIOL]: the Activity with Rattus norvegicus [3] stood at 62.77 mJ; in the data set with Rattus norvegicus [4] it was 0.68 mm; in data set [7] it was 17.8 um; in [9], 0.054 mm2; in the data set on Rattus norvegicus [10], 171.75 N/mm; in the data set on Rattus norvegicus [13], 1.04 um3/um2/day. The Activity with Rattus norvegicus [14] was 1.06 micrometer/day; in [17], 0.45 g; in data set [18], 0.87 mm2; in the data set on Rattus norvegicus [20], 5.99 /millimeter; in the data set with Rattus norvegicus [25] it was 1.55 /millimeter. In addition, the Ratio is 11.09% with Rattus norvegicus [5]; 1.26 in data set [8]; 0.81 in [12]; 0.66 in data set [15]; 1.45 in data set [19]; 1.41 in [21]. The Ratio in [22] was 0.65; in data set [23], 1.45; in data set [24], 0.9. In the data set on Rattus norvegicus [6], the outcome was inactive. The Activity_index in the data set on Rattus norvegicus [11] is on record as 1.6. Further, in data set [16], the inhibition entry is “Active”.

The record behind these values is ChEMBL document CHEMBL4325822, “Discovery of a tetrazolyl β-carboline with in vitro and in vivo osteoprotective activity under estrogen-deficient conditions” (Medchemcomm, 2018).
